Source: the array DNA melting data of Ke et al. (doi:10.1101/2024.01.08.574731)

Assays:
[1] = melting temperature; fluorescence melt of hairpins on a sequencing array, two-state fit, raised by 9.35 °C to match UV melts; conditions: sodium 0.088 M
Summary of the method: (§1)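 In 50 mM Na-HEPES pH 8.0 containing 25 mM NaCl, hairpins from the library on a sequenced MiSeq flow cell were imaged for Cy3 fluorescence at 2.5 °C steps up to 60 °C, with Cy3 and quencher oligos annealed. After normalisation to pre-quench Cy3 and to control constructs, two-state fits with bootstrapping gave melting temperature and folding enthalpy. Four replicates were combined by inverse-variance weighting, and fitted temperatures were shifted up by 9.35 °C to match UV melts.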

[2] = folding enthalpy; higher = less favourable; fluorescence melt of hairpins on a sequencing array, two-state fit; conditions: sodium 0.088 M
Summary of the method: as §1

Sequence | Tm [1] | folding enthalpy [2]
GACTGTGGAAACATGGTC (((..((....))..))) | 37.9 °C | -28.7 kcal/mol
GCCGCGCGAAAGCTCTGC ((.(.((....)).).)) | 30.7 °C | -10.9 kcal/mol
GGTAGCGAAAGCTTTACC ((((((....)))..))) | 34.4 °C | -15.7 kcal/mol
GCTGTGCGAAAGCATGGC ((..(((....)))..)) | 59.5 °C | -22.4 kcal/mol
GCTCTAGGAAACTAGAGC (((((((....))))))) | 60.1 °C | -44.6 kcal/mol
GAGCCCGAAAGGGATCTC ((((((....)))..))) | 69 °C | -24.6 kcal/mol
GGTTAACGAAAGTTCACC (((.(((....))).))) | 43 °C | -31.3 kcal/mol
GGAGAACGAAAGTTTCC (((.(((....)))))) | 33.4 °C | -19.7 kcal/mol
GCTCGCGGAAACGTGAGC ((((.((....)).)))) | 64.9 °C | -37.6 kcal/mol
GTTCTAGGAAACTGGAAC ((((.((....)).)))) | 42.2 °C | -28.7 kcal/mol
GCTTCGCGAAAGCTCAGC (((..((....))..))) | 44.5 °C | -13.4 kcal/mol
GCCACAGGAAACTACGGC (((..((....))..))) | 39.5 °C | -30.8 kcal/mol
GATCACATAGTGATC ((((((...)))))) | 62.4 °C | -40 kcal/mol
GATCTGGCGACAGATC ((((((....)))))) | 55.8 °C | -44.1 kcal/mol
GTACTCCGAAAGGACTAC (((.(((....))).))) | 33.2 °C | -14.1 kcal/mol
GGCGTTTCGAAAGAAGCC (((..(((....)))))) | 42.5 °C | -23.8 kcal/mol
GGGTGAGGAAACTCGCTC (.(.(((....))).).) | 38.1 °C | -21.6 kcal/mol
GATCCCATAGGGATC ((((((...)))))) | 67 °C | -36.9 kcal/mol
GATCCTGTCAGGATC ((((((...)))))) | 56.5 °C | -36.7 kcal/mol
GATCGTTAACACGATC ((((((....)))))) | 52.3 °C | -37.9 kcal/mol
GCAGGGGCGAAAGCCTGC (((..(((....)))))) | 53.7 °C | -17.6 kcal/mol
GAATGCGGAAACGCATCC (.(((((....))))).) | 42.5 °C | -11.6 kcal/mol
GATCTCAGAGAGATC ((((((...)))))) | 55.4 °C | -36 kcal/mol

Sequence | Tm [1] | folding enthalpy [2]
GATCGAGGAAACTCAATC (((.(((....))).))) | 25.9 °C | -10.2 kcal/mol
GGGGTAGGAAACTACCCC (((((((....))))))) | 67.2 °C | -25.7 kcal/mol
GGGGCCGCGAAAGCGCCC (((..(((....)))))) | 66 °C | -11 kcal/mol
GGGGTGGGAAACCATCCC (((.(((....))).))) | 56.6 °C | -41.7 kcal/mol
GATCACCCATGTGATC ((((((....)))))) | 55.7 °C | -33.8 kcal/mol
GATCCAGGCCTGGATC ((((((....)))))) | 60 °C | -54.9 kcal/mol
GTTTTTGGAAACAAGAAC (((.(((....))).))) | 32.7 °C | -19.6 kcal/mol
GATGCCGAAAGGCGGATC ((((((....)))..))) | 40.5 °C | -10.5 kcal/mol
GCTCTGCGAAAGCCTAGC (((..((....))..))) | 36.6 °C | -14.7 kcal/mol
GATCTATTATTAGATC ((((((....)))))) | 43.2 °C | -34.1 kcal/mol
CGATCGGAAACGACTTCG ((((((....)))..))) | 25.6 °C | -11.3 kcal/mol
GTGTACTCGAAAGAGCAC (((..(((....)))))) | 43.5 °C | -21.8 kcal/mol
GCAGCCGCGAAAGCGTGC (((..(((....)))))) | 48.4 °C | -8.84 kcal/mol
GAGGACGAAAGTCACTC ((((((....))).))) | 43.1 °C | -17.9 kcal/mol
GTATCCGAAAGGACTAC ((((((....))).))) | 35.9 °C | -14.3 kcal/mol
GCTAGCGAAAGCTCAGC ((((((....))).))) | 48.9 °C | -19.6 kcal/mol
GATCTGCGCTCAGATC ((((((....)))))) | 49.3 °C | -39.7 kcal/mol
GACGCGGGAAACCACGCC (.((.((....)).)).) | 34.6 °C | -12.4 kcal/mol
GGGGTTCGAAAGAAACCC (((.(((....))).))) | 59.5 °C | -41.3 kcal/mol
GCTAAAGGAAACTTTAGC (((((((....))))))) | 53.7 °C | -37.4 kcal/mol
GATCACTGCGTGATC ((((((...)))))) | 61 °C | -26.3 kcal/mol
GATCATAGCAATGATC ((((((....)))))) | 47.4 °C | -40.3 kcal/mol
GGACCAGGAAACTAGTCC ((((.((....)).)))) | 36.4 °C | -26.9 kcal/mol

Sequence | Tm [1] | folding enthalpy [2]
GTAAAACGAAAGTTATAC (((.(((....))).))) | 31.6 °C | -14.8 kcal/mol
GCGATGGGAAACTATCGC (((((.(....).))))) | 55.9 °C | -42 kcal/mol
GTCCTCCGAAAGGATGAC (((.(((....))).))) | 48.6 °C | -30.7 kcal/mol
GACACAACGAAAGTTGTC (((..(((....)))))) | 38.7 °C | -9.73 kcal/mol
GAGCGTACGAAAGTACTC (((..(((....)))))) | 27 °C | -13.4 kcal/mol
GCAAGGCGAAAGCACTGC (((..((....))..))) | 46.7 °C | -19.7 kcal/mol
GATCCTTCGAAGGATC ((((((....)))))) | 54.1 °C | -49.6 kcal/mol
GATAAGGGAAACCCTATC ((((.((....)).)))) | 30.6 °C | -15.6 kcal/mol
GTTTATCGAAAGATCAAC (((.(((....))).))) | 34.6 °C | -22.1 kcal/mol
GCTCTGCCGAAAGGCAGC (((..(((....)))))) | 40 °C | -6.01 kcal/mol
CGTCTCGGAAACGAACG (((.(((....)))))) | 36.1 °C | -23.4 kcal/mol
AGTAGCTGAAAAGTTACT ((((.((....)).)))) | 36 °C | -20.2 kcal/mol
GGCAAGGGAAACCTTACC ((.((((....)))).)) | 37.4 °C | -29.2 kcal/mol
GCACACGAAAGTGAATGC ((((((....)))..))) | 42.8 °C | -23.9 kcal/mol
AGGACGAAAGTCCT (((((....))))) | 68.5 °C | -20.3 kcal/mol
GATCGGCCAGCCGATC ((((((....)))))) | 65.9 °C | -36.8 kcal/mol
GATCTCGCTGGAGATC ((((((....)))))) | 54.3 °C | -36.8 kcal/mol
GATCCTTCATAGGATC ((((((....)))))) | 52.4 °C | -39.5 kcal/mol
GCAACGCGAAAGCAGTGC (((..((....))..))) | 52.1 °C | -13.3 kcal/mol
GCGACTGGAAACAGCCGC (((.(((....))).))) | 56.2 °C | -51.9 kcal/mol
GCTTGGCGAAAGCCGGGC ((..(((....)))..)) | 59.2 °C | -20.6 kcal/mol
GACCCCGAAAGGGGTGTC ((((((....)))..))) | 60.6 °C | -9.59 kcal/mol
GTGTATGGAAACATACGC (.(((((....))))).) | 48.5 °C | -20.1 kcal/mol

Sequence | Tm [1] | folding enthalpy [2]
GATCCAGCATTGGATC ((((((....)))))) | 56 °C | -44.4 kcal/mol
GCATAAGGAAACTTATGC (((((((....))))))) | 54.7 °C | -39.1 kcal/mol
GGAACCGAAAGGTATTCC ((((((....)))..))) | 33.8 °C | -13.3 kcal/mol
GATCGCGAAAGCGGATC ((((((....))).))) | 57 °C | -16.4 kcal/mol
GCTACGCGAAAGCGCGGC ((..(((....)))..)) | 51 °C | -16.1 kcal/mol
GCAACAGAAATGTTGC ((((((....)))))) | 56.6 °C | -40.1 kcal/mol
GGCGACCGAAAGGTGCC (((.(((....)))))) | 63.5 °C | -20.9 kcal/mol
GTGCCCGGAAACAGGCAC (((((.(....).))))) | 54.9 °C | -40.4 kcal/mol
GGCTTCGCGAAAGCGGCC (((..(((....)))))) | 48.8 °C | -16.4 kcal/mol
GAGTCCGAAAGGATGCTC ((((((....)))..))) | 40.5 °C | -16.9 kcal/mol
GGTACTGGAAACAATACC ((((.((....)).)))) | 26.7 °C | -12 kcal/mol
GCCGCCGAAAGGCTGGGC ((((((....)))..))) | 64.8 °C | -20.4 kcal/mol
GTTACTCGAAAGAGAAAC (((.(((....))).))) | 41.9 °C | -28.2 kcal/mol
GCTCCGCGAAAGCCGCGC ((.(.((....)).).)) | 36.2 °C | -11.8 kcal/mol
GATCGTCGAACGATC ((((((...)))))) | 53.1 °C | -33.9 kcal/mol
GGGACCCGAAAGGGCCCC (((.(((....))).))) | 67.8 °C | -23.6 kcal/mol
CGCGGATTGCTCCGCG ((((((....)))))) | 64.9 °C | -48.8 kcal/mol
GATCGGGATTCCGATC ((((((....)))))) | 57.5 °C | -39.7 kcal/mol
GATCGGTCATCCGATC ((((((....)))))) | 59.4 °C | -39.7 kcal/mol
GATCGGGGAAACCCAATC (((.(((....))).))) | 32.8 °C | -20.8 kcal/mol
GATCCTTCTGAGGATC ((((((....)))))) | 53.7 °C | -38.4 kcal/mol
GCACACCGAAAGGTTTGC (((.(((....))).))) | 52.3 °C | -40.7 kcal/mol
GCGGGTGGAAACACTCGC (((.(((....))).))) | 60.7 °C | -40.8 kcal/mol
